The EternaBench riboswitch data

System: MS2 coat protein
Experiment: apparent Kd, MS2 coat protein; higher = weaker binding; RNA-MaP array; FMN 200 µM where present
Summary of the method: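 Binding was read on Illumina sequencing-chip clusters where stalled E. coli RNA polymerase had transcribed each design. A titration of SNAP-549-labelled MS2 coat protein began at 0.7 or 1.5 nM and doubled to 3 µM, once without ligand and once with constant ligand, in 100 mM Tris-HCl pH 7.5, 80 mM KCl, 4 mM MgCl2, BSA, DTT, yeast tRNA and Tween-20. The apparent Kd is the median of filtered per-cluster binding-curve fits, based on green signal normalised to red-channel RNA signal and control-cluster median Fmax.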

[1] = designed as: OFF switch for flavin mononucleotide, no ligand
[2] = ligand present: flavin mononucleotide, designed as: OFF switch for flavin mononucleotide
[3] = designed as: ON switch for flavin mononucleotide, no ligand
[4] = ligand present: flavin mononucleotide, designed as: ON switch for flavin mononucleotide

| Sequence | apparent Kd [1] [nM] | apparent Kd [2] [nM] | apparent Kd [3] [nM] | apparent Kd [4] [nM] |
| --- | --- | --- | --- | --- |
| UUUUGAUGAGGAUAUCGAGGUUAGUACAUGAGGAUCACCCAUGUUAUCCAGGUGUCGGUUCGAGAAGGUAUUGGAC | 18.5 | 22.9 |  |  |
| AAUCAUGUCCGAGGAUAUCUGGAAACAUUUUCAAGAGAAGGCGGACAUGAGGAUCACCCAUGUCUCUCCUCAUCAACUACAAAU | 14.6 | 89 |  |  |
| AUAAUUUUAUAUAUCAUUUUAAUCAGAAGGCAUAACAUGAGGAUCACCCAUGUAAAUUAUUGUUAUGAGGAUAUGAUUUGGUUA | 20.3 | 72.2 |  |  |
| GUCAGCUCGUGAGGAUAUACAACACUGCUUCGGCAGUGUAUUAAGCUCACAUGAGGAUCACCCAUGUAGAAGGCACGAGCUGAU | 5.37 | 11.2 |  |  |
| GCGCUUAUACAGAAGGCCAGAGACAUGAGGAUCACCCAUGUUAGAUGGUGGAGGAUAUGUGUUUUAUUACAGAUAGUUGAGCGC |  |  | 6.38 | 6.13 |
| UCGACCGGAGGAUAUCACGUAAAGUACAUGAGGAUCACCCAUGUGUGAUGACUCGAGUCGUGAGAAGGCCGAUAUG | 76.4 | 172 |  |  |
| GGAUAGGGCAGAGGAUAUACGUGCUAGAGAUACUAGCAAAAUUUCCUCACAUGAGGAUCACCCAUGUAGAAGGCUGUCCUAUCG | 14.1 | 464 |  |  |
| CGUAGGAUGCAGAAGGCAUGAACAUGAGGAUCACCCAUGUUAAAAGACAUGAGGAUAUGCAUCCUACGAAAAGUGCGAAAGCAC |  |  | 5.15 | 4.54 |
| GUAGCAUACCGAGGAUAUUCGUCCGGAUUACGGACAUGAGGAUCACCCAUGUGGCGAAAGCCUUGGGAGAAGGCGGAAUGCUAC |  |  | 732 | 247 |
| CAAUUGGCACAGAAGGGUGACAUGAGGAUCACCCAUGUAGCGUGGCACUUAGGAGGAGCCACGCCACAGGAUAUGUGCGGGCAC |  |  | 76.4 | 111 |
| AAAUUAGUUGUAGGAUAUCGGUCGAACAUCUCACGAGAAGGGCAACAUGAGGAUCACCCAUGUAGGUCGCCUACGUAAGAUCGC | 5.84 | 6.71 |  |  |
| AAUACAAAUAGUCAGGAUAUCAAAAAUAAGACAUGAGGAUCACCCAUGUAAUAAGUAAAAGUAAAUGAGAAGGGACAGGGUGAAA |  |  | 168 | 266 |
| AUUGAGCUAGGAUAUACAUGAGGAUCACCCAUGUAGCAAAAUAGCUAUACAUGAUCGGGUAGAAGGAGCGCGAG | 13.6 | 20.5 |  |  |
| UGAUAGGACAGAGGAUAUACGUGCUGGAGAUACUAGCAAAGUAUCUUGACAUGAGGAUCACCCAUGUAGAAGGCUGUCCUAUCU | 16.9 | 89.2 |  |  |
| GUCAGCUCGUGAGGAUAUACAACACUGCUUCGGCAGUGUAUUAAGAUAACAUGAGGAUCACCCAUGUAGAAGGCACGAGCUGAU | 5.58 | 8.48 |  |  |
| UGUCGGAGCAGAGGAUAUUACAUGAGGAUCACCCAUGUAUGAACCAAUAGCUGGAAACAGCUAUGUAAGAAGGCUGCUCCGACA | 5.31 | 9.42 |  |  |
| UAUAUAUAGUAAGGAUAUAUAUUUUUUUUUUAAAUAGAAGGUACAGACAUGAGGAUCACCCAUGUUAUAAUAUGGACAUGUGGA | 99 | 136 |  |  |
| AAGAUACUUACAGGAUAUAGGGCAUAGGGUGCCCUAGAAGGGUGAACAUGAGGAUCACCCAUGUAUGUAUCAGAUUAGAAGGCA |  |  | 53.3 | 41.8 |
| CCCUAGGGAGGAUAUCCAAUAUAUGACAUGAGGAUCACCCAUGUUUCCACUCGUACCUCCGGAGAAGGCCCAUCCC | 26.3 | 24.5 |  |  |
| CUGACGCAAGCAGGAUAUCUACUGGCGAUGGUACAUGAGGAUCACCCAUGUAGAGAAGGGCUAAGUGGAAGGAUAAAAUAAAAG | 110 | 120 |  |  |
| UGAACUAUGUAGAAGGCCCGCAUGAAAAUGACGGGAGGAUAUACAUGAGGAUCACCCAUGUGAAGAGCAAGAGGGUUUAACAGA | 282 | 163 |  |  |
| AUGACAUGCACAGGAUAUUAGGCGCAGUACAGAUAAGAAGGGUGGAUCAGCAUACAUGAGGAUCACCCAUGUUGUUGUAACAUG |  |  | 350 | 183 |
| GUACCUUAUGAGAAGGCGAUCAUAAAACAUGAUCGAGGAUAUCAUGUAAACAUGAGGAUCACCCAUGUAUGGGUAUUAUGGUAC |  |  | 68.7 | 17.5 |
| UGUCGGAGCAGAGGAUAUUACAUGAGGAUCACCCAUGUAUGAACCAACAGCUGGAAACAGCAAUGUAAGAAGGCUGCUCCGACA | 10.4 | 131 |  |  |
| UGGUACUAGGCAGGAUAUGGGAAGAUACAUGAGGAUCACCCAUGUUUAAGAAUGCCGAGAGGCAACUAGAAGGCCCUAGUACCU |  |  | 719 | 620 |
| GUAUCUUACCAAGGAUAUUUAAGAUUUGUGUAGACAUGAGGAUCACCCAUGUGGCCUUAGUCACGGGAGAAGGUGGUUUGAUAC |  |  | 940 | 492 |
| AAAAUCAAAUCAGGAUAUUCAUACACUACAUACGGAGAAGGGAUACAAUCAUGAGGACAUGAGGAUCACCCAUGUUGUGACCAU |  |  | 102 | 54.8 |
| AGUCUGUGGCAACUAUCCUCACAUGAGGAUCACCCAUGUAGGGAGGAUAUGCAUUUAAAGAAGUGGCAGAAGGCCCUACACGGA | 83.2 | 32.1 |  |  |

| Sequence | apparent Kd [1] [nM] | apparent Kd [2] [nM] | apparent Kd [3] [nM] | apparent Kd [4] [nM] |
| --- | --- | --- | --- | --- |
| ACUCGGAGCUGGCGACAGAAGACAUGAGGAUCACCCAUGUAGAGAAGGAGCCCUGGGACCGGUGGCUAGGAUAUUUACAUCGGU | 6.9 | 12.3 |  |  |
| GGAGCAAGUGUCAGGAUAUCGUGGUCGAUAGAUCACGAGAAGGGACAUGAGGAUCACCCAUGUGUCCUAGCUCC | 262 | 484 |  |  |
| AGUUUUGUACAUGAGGAUCACCCAUGUUAAUAUGUGGUAGUCAGAAGGCAUUGUUAGUGUUUAUAUGAGGAUAUGAUUAGGCAG |  |  | 46.6 | 24.6 |
| ACACAUGUCCGAGGAUAUCUGAGAUCAUUUUCAAGAGAAGGCGGACAUGAGGAUCACCCAUGUCUCUCCUCAUCAACUCCAAAU | 8.06 | 49.2 |  |  |
| AGAUUUGUACAUGAGGAUCACCCAUGUUAAUAGGUGUUUGUCAGAAGGCAUUAAUAGAGAUUUAAUGAGGAUAUGAAGUUACAA |  |  | 70.3 | 46.3 |
| UUAUGAUUAAGAGGAUAUAUACAACAUGAGGAUCACCCAUGUACCCAUGUAGUAGAAGGUUUAUUUUUAUAUAAUAAUAUAAUU |  |  | 115 | 64.9 |
| GAGAAUACACUCGUCUCCGCUCAACCAGAAGGGCAUGAUAAUAUUACAUGAGGAUCACCCAUGUUGCAGGAUAUGGUGAGCCUC |  |  | 141 | 58.9 |
| UACAUGAGGAUCACCCAUGUUUUGUCGUGUAUGGUAUUUAUCUAGGAUAUCAAUUGAGUUAUUUAUGAGAAGGAGAAUAUUAAU | 41.7 | 44 |  |  |
| GGGUGGCGUAUAGGAUAUAUGGUACAUGAGGAUCACCCAUGUACAUAUGAUGUUCAUGUUUGUGUAUAGAAGGAUACGUCGGGA |  |  | 9.44 | 8.86 |
| UUUUCUCGUGAGAAGGACAUGAGGAUCACCCAUGUAGGAUAUCGUGGGAGACAGGAAUUGAAUCUUCGGAUUCAAUUCCAGUCU |  |  | 107 | 10.1 |
| UGGGAACGAGGAUAUCGAUGGUGGAACAUGAGGAUCACCCAUGUAUGAGAUAGUGUAGGGCGAGAAGGCGUUAAGU | 94.8 | 66.5 |  |  |
| GGAUAGGACAGAGGAUAUACGUGCUAGACAUACUAGCAAAAUUUCCUCACAUGAGGAUCACCCAUGUAGAAGGCUGUCCUAUCG | 18.7 | 440 |  |  |
| AGUGUCAUCGAGAAGGCCUCAUUAACAUGAGGAUCACCCAUGUAAUAUGGGAGGAUAUCGAUGAUACAGCUACGUUUCGUAGCA |  |  | 216 | 55.2 |
| UUGACGGCAGGAUAUACAUGAGGAUCACCCAUGUAAAUUUUUCGUUUAACUUGAAUGUGUAGAAGGGCCAAAAU | 19.4 | 18.8 |  |  |
| AAAUAUAAUGAGGAUAUCGUACUGGAUAUAGUGCGAGAAGGCAUUACAUGAGGAUCACCCAUGUUUUGUUGGGA | 30.8 | 89.5 |  |  |
| AAUAACAGAGGAUAUGCAAAAAUAAGCGGAAACGCAAGAAAACAUGAGGAUCACCCAUGUAGAAGGCUGGAUAA | 23.6 | 17.6 |  |  |
| UGGAUGGUAUGAGGAUAUGCGCGUGAAACGCGCGCAGAAGGCAUGUCAAUAGACAUGAGGAUCACCCAUGUACUAUCCAUCCAA |  |  | 114 | 9.65 |
| GACUUGUUAGGAUAUCUUACAUUUGCAUCAUAGUAACCUUUGGAGAAGGGACAUGAGGAUCACCCAUGUUUGGA | 40.1 | 36.6 |  |  |
| GGGUACAGCGGAGGAUAUCAUGUAAAUACAUGAGGAUCACCCAUGUCGAUGGAGACAUCGGAGAUUGAGAAGGCCGAUGUACCG |  |  | 173 | 9.99 |
| CAGAAGUCAGGAUAUCCAUGGCGGCACUUGCGUGGUGGCGUGGAGAAGGGACAUGAGGAUCACCCAUGUAAAGG | 171 | 237 |  |  |
| UAAUCAUGUCCGUAUGUUUUCAGAGAGGAUAUACAUGCGGGCACCUUAACAUGAGGAUCACCCAUGUAGAAGGCUCUGAAAAUG | 97.3 | 22.5 |  |  |
| CGCUACUACCAGAAGGACAUGAGGAUCACCCAUGUAGGAUAUGGGUUACACGUUCCUGUGAAUUGUUACUACGCUACGUAUGCG |  |  | 401 | 21.5 |
| GGUAGAAACAUUAACAUGAGGAUCACCCAUGUCAAAAGAAAUGAGGAUAUCGUAUACAAUGUAUAUGAGAAGGCAUGGUCUGCC |  |  | 9.17 | 6.45 |
| CUAUAUAAUACCUCAUGUACAUGAGGAUCACCCAUGUUAACAAAGGAUAUAUUUAUAUUAAUAAAGUAGAAGGUUGUACUAUUU | 19.5 | 17.1 |  |  |
| CUUUUGUGAGGAUAUUCGUAGUAGGGUCAUGGCAUUAUUAUGGAGAAGGCACAUGAGGAUCACCCAUGUACCUU | 19.7 | 27.5 |  |  |
| UUGCUCGUGUGAGGAUAUGCCGCCGUUUCGGCUGCAGAAGGUACUUUAAUACAUGAGGAUCACCCAUGUCUCUGUUGUUUCGUG |  |  | 26.5 | 26.9 |
| AUAUUAAGUGUGAGGAUAUGCUGGUCCUUGGAUCAGCAGAAGGCACAUGAGGAUCACCCAUGUAAUAUAUUUAA | 102 | 306 |  |  |
